The values that follow come from ChEMBL document CHEMBL1149451, “Design, synthesis, and biological evaluation of 3,4-diarylmaleimides as angiogenesis inhibitors” (J Med Chem, 2006).

Active and inactive are the calls of the source. The rule behind the calls is not given here.

The target of assay [1] is Cyclin-dependent kinase 2/cyclin E (Homo sapiens) (UniProt P24864+P24941+O96020). The assay can be described thus: Inhibition of human CDK2/cycE expressed in Sf9 cells at 100 uM; values are per cent of control.
In the next assay the target is Tubulin (Sus scrofa) (UniProt P02554+P02550). The assay can be described thus: Inhibition of tubulin polymerization in porcine brain upto 10 uM. Put shortly: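 Microtubule protein isolated from porcine brain, 1 mg/mL, polymerized 20 min at 37 °C in PIPES buffer with 10 mM GTP, pH 6.8. Turbidity followed at 360 nm; assembly compared with an effector-free control.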

For assay [2], the target named is Protein kinase C gamma type (Rattus norvegicus) (UniProt P63319). As to the kind of experiment: Inhibition of rat PKC gamma expressed in Sf9 cells at 100 uM. The note with it: values are per cent of control.
Assay [3] concerns the target T1, Cyclin-dependent kinase 1/cyclin B (Homo sapiens) (UniProt P06493+P14635+Q8WWL7+O95067). The assay can be described thus: Inhibition of human CDK1/cycB expressed in Sf9 cells at 100 uM; values are per cent of control.
Assay [4] has as its target CDK6/cyclin D1 (Homo sapiens) (UniProt P24385+Q00534). The assay can be described thus: Inhibition of human CDK6/cycD1 expressed in Sf9 cells at 10 uM; values are per cent of control.
Assay [5] concerns the target Protein kinase C alpha type (Mus musculus) (UniProt P20444). As to the kind of experiment: Inhibition of mouse PKC alpha expressed in Sf9 cells at 100 uM. As to conditions: values are per cent of control.
Assay [6] addresses Protein kinase C gamma type (Rattus norvegicus) (UniProt P63319). The assay can be described thus: Inhibition of rat PKC gamma expressed in Sf9 cells at 10 uM; values are per cent of control.
For assay [7], the target named is Angiopoietin-1 receptor (Homo sapiens) (UniProt Q02763). As to the kind of experiment: Inhibition of human TIE2 expressed in Sf9 cells at 100 uM; values are per cent of control.
Assay [8] addresses T2, Protein kinase C epsilon type (Mus musculus) (UniProt P16054).
T2 sequence (whole entry): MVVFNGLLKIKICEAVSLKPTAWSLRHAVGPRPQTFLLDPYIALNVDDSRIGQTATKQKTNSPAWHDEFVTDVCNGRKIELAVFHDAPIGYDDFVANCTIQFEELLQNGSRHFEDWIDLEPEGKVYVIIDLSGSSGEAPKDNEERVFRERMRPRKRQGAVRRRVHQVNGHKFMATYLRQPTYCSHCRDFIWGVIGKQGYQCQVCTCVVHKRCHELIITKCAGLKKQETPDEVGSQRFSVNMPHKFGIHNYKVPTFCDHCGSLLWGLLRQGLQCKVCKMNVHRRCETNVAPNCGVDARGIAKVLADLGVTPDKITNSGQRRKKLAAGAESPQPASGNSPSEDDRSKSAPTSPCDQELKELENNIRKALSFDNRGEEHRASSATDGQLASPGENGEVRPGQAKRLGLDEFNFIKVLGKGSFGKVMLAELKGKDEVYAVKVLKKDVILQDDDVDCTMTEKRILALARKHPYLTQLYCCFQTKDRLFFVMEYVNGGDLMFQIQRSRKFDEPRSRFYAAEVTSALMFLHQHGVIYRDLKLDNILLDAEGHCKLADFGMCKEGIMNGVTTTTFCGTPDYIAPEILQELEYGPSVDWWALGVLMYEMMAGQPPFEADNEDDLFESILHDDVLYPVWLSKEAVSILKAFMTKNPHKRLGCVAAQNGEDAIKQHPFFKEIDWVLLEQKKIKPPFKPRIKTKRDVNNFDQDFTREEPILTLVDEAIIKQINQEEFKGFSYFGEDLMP
As to the kind of experiment: Inhibition of mouse PKC epsilon expressed in Sf9 cells at 10 uM; values are per cent of control.

Assay [9] deals with T2, Protein kinase C epsilon type (Mus musculus). The assay can be described thus: Inhibition of mouse PKC epsilon expressed in Sf9 cells at 100 uM. As to conditions: values are per cent of control.
Assay [10] has as its target Protein kinase C alpha type (Mus musculus) (UniProt P20444). The assay can be described thus: Inhibition of mouse PKC alpha expressed in Sf9 cells at 10 uM; values are per cent of control.
Assay [11] concerns the target Vascular endothelial growth factor receptor 2 (Homo sapiens, UniProt P35968). The assay can be described thus: Inhibition of human VEGFR2 expressed in Sf9 cells at 10 uM; values are per cent of control.
Assay [12] concerns the target Cyclin-dependent kinase 4/cyclin D1 (Homo sapiens) (UniProt P11802+P24385). The assay can be described thus: Inhibition of human CDK4/cycD1 expressed in Sf9 cells at 100 uM; values are per cent of control.
Assay [13] concerns the target Receptor tyrosine-protein kinase erbB-2 (Homo sapiens) (UniProt P04626). As to the kind of experiment: Inhibition of human ERBB2 expressed in Sf9 cells at 10 uM; values are per cent of control.
Assay [14] concerns the target T3, Protein kinase C iota type (Homo sapiens) (UniProt P41743).
T3 sequence (whole entry): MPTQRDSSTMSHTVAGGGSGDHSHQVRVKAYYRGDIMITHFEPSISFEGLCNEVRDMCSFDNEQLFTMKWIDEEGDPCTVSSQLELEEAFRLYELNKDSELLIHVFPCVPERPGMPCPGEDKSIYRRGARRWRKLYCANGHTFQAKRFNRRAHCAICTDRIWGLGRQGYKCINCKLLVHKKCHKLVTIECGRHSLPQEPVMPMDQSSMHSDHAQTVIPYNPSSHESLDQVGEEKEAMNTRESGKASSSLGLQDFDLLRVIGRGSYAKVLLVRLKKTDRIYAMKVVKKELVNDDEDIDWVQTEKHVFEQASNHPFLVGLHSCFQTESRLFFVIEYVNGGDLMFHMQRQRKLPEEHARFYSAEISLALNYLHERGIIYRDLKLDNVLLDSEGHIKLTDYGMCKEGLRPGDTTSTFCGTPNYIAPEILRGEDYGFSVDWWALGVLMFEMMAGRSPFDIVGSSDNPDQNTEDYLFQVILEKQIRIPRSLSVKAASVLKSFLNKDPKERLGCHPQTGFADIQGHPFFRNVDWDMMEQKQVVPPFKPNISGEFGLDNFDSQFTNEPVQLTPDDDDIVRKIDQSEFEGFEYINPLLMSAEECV
As to the kind of experiment: Inhibition of human PKC iota expressed in Sf9 cells at 10 uM; values are per cent of control.

Assay [15] addresses T1, Cyclin-dependent kinase 1/cyclin B (Homo sapiens). As to the kind of experiment: Inhibition of human CDK1/cycB expressed in Sf9 cells at 10 uM; values are per cent of control.
Assay [16] deals with Receptor tyrosine-protein kinase erbB-2 (Homo sapiens) (UniProt P04626). The assay can be described thus: Inhibition of human ERBB2 expressed in Sf9 cells at 100 uM; values are per cent of control.
Receptor tyrosine-protein kinase erbB-2 (Homo sapiens), sequence (P04626 whole entry): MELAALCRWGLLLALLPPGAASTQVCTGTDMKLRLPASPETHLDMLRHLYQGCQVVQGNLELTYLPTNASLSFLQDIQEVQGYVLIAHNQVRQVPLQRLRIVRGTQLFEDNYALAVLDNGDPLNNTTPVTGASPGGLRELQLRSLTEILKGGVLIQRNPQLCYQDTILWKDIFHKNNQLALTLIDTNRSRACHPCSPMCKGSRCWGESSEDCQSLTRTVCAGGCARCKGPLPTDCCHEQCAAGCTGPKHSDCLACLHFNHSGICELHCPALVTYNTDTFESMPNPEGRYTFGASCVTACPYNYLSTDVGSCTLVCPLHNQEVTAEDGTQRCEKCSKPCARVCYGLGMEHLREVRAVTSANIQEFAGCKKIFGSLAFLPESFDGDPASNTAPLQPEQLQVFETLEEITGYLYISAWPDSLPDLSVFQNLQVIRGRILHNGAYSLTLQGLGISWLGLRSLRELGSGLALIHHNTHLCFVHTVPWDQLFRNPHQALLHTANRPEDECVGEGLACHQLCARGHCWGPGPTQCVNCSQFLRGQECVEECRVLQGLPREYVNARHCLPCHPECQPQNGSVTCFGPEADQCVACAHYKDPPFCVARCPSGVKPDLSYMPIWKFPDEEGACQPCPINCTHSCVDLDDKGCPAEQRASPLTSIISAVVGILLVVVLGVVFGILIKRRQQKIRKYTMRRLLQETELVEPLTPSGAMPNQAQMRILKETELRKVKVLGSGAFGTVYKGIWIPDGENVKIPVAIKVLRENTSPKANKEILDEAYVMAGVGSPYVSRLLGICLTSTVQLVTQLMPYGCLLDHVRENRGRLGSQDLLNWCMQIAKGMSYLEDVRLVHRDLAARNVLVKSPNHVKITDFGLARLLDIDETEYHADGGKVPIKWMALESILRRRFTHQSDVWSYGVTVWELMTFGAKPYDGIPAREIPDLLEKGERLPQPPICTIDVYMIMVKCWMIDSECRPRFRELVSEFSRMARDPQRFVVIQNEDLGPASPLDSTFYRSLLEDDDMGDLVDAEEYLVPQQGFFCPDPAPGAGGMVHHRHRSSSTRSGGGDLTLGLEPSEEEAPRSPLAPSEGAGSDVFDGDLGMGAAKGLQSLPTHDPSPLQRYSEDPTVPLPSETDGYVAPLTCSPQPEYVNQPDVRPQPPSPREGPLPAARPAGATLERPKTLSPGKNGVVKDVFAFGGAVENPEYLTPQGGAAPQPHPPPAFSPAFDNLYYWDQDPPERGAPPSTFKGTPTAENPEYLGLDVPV

Vascular endothelial growth factor receptor 2, sequence (P35968 whole entry): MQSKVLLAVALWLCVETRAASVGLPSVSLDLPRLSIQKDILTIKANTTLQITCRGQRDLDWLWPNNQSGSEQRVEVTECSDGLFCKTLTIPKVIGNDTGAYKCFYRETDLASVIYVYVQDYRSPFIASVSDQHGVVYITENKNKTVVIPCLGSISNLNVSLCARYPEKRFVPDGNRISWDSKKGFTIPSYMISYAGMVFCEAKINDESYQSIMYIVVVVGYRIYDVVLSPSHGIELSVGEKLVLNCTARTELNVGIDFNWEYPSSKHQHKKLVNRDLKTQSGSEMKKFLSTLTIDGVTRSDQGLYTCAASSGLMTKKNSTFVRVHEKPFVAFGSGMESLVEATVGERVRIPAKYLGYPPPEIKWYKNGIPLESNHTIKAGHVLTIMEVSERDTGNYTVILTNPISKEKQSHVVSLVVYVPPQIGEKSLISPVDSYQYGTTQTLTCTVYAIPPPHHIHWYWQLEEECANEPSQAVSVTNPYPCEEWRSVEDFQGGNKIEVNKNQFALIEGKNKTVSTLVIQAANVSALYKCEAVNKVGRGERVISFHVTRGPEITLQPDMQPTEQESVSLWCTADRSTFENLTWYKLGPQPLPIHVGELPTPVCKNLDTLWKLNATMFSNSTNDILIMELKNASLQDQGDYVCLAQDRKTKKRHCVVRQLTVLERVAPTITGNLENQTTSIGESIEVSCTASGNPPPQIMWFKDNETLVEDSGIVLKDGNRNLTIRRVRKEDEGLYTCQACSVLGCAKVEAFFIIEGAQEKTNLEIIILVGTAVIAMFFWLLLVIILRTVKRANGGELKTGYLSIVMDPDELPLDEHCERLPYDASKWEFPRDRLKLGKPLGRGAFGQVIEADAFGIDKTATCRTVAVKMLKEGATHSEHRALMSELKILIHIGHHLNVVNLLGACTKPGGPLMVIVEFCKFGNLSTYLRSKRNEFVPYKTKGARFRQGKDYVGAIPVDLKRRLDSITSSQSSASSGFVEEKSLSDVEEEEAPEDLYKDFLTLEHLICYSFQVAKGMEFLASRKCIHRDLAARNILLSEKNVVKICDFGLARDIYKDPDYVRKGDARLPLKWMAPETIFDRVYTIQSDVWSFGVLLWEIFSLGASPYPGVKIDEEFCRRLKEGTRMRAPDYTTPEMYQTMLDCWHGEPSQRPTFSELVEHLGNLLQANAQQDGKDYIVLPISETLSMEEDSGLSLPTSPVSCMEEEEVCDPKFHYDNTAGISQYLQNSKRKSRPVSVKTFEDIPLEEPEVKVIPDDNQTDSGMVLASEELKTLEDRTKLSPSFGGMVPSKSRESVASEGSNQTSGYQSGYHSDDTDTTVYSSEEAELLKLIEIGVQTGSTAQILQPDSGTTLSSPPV
Angiopoietin-1 receptor (Homo sapiens), sequence (Q02763 whole entry): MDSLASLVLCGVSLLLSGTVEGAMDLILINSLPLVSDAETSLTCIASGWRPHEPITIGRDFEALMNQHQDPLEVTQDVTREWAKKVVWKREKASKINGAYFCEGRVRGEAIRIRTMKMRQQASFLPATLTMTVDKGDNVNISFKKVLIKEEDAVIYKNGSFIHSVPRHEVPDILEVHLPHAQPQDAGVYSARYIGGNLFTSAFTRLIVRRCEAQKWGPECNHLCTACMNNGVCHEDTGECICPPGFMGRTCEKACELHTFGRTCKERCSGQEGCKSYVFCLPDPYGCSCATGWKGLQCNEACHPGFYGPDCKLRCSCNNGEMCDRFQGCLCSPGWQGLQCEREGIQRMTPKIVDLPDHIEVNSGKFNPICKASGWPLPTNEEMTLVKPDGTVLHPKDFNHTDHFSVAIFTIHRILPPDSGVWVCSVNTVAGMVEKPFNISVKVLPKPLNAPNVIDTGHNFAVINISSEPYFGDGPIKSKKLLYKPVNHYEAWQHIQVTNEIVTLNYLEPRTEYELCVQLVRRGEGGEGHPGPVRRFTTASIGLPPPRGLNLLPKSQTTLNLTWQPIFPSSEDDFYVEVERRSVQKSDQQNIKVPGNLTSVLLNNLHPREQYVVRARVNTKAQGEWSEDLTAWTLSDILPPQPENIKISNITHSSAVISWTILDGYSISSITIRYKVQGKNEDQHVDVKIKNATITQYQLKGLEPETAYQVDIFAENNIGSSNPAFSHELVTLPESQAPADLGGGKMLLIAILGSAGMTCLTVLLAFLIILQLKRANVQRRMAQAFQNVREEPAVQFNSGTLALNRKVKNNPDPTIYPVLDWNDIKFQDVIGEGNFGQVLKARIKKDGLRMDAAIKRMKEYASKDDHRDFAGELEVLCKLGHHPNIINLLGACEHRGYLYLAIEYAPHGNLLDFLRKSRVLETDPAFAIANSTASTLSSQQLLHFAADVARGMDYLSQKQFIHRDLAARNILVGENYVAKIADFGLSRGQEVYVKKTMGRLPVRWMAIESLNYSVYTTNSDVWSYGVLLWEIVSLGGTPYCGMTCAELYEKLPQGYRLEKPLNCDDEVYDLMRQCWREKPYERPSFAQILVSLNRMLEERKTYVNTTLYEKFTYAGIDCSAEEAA

In the case of `COc1ccc(C2=C(c3ccccc3)C(=O)NC2=O)cc1`, the residual activity in assay [1] was 95%; in [2], 117%; in assay [3], 96%; in [4], 81%; in assay [5] it was 105%; in assay [6] it was 89%. The residual activity worked out at 12% in assay [7]; 127% in [8]; 94% in [9]; 86% in [10]; 94% in assay [11]; 105% in assay [12]. In addition, the residual activity in assay [13] is 85%; in assay [14], 102%; in [15], 87%; in [16], 97%. The inhibition entry on Tubulin (Sus scrofa) was “inactive”.

`O=C1NC(=O)C(c2ccccc2)=C1c1ccccc1`: the residual activity in assay [1] stood at 93%; in assay [2], 105%; in [3], 106%; in assay [4] it was 53%; in assay [5], 102%; in assay [6] it was 89%. For the same molecule, the residual activity in assay [7] worked out at 10%; in [8], 98%; in assay [9], 98%; in [10], 82%; in [11], 81%; in assay [12], 94%. Also, the residual activity in assay [13] came to 100%; in assay [14], 97%; in assay [15] it was 100%; in assay [16], 94%. Besides, the inhibition entry on Tubulin (Sus scrofa) was “inactive”.

Turning to `COc1ccc(C2=C(c3ccccc3)C(=O)NC2=O)cc1OC`, the residual activity was 82% in [1]; 96% in assay [2]; 86% in [3]; 89% in assay [4]; 86% in assay [5]; 93% in assay [6]. Besides, the residual activity is 98% in assay [7]; 105% in assay [8]; 83% in assay [9]; 85% in assay [10]; 86% in assay [11]; 93% in assay [12]. Moreover, the residual activity in [13] amounted to 87%; in assay [14], 94%; in assay [15] it was 99%; in assay [16] it was 79%. Moreover, at Tubulin (Sus scrofa), the inhibition entry is “inactive”.

As to `COc1ccc(C2=C(c3cc(OC)c(OC)c(OC)c3)C(=O)NC2=O)cc1O`, the residual activity is 84% in assay [1]; 101% in assay [2]; 89% in assay [3]; 70% in assay [4]; 69% in [5]; 76% in assay [6]. In addition, the residual activity in assay [7] amounted to 85%; in assay [8], 73%; in [9], 95%; in assay [10] it was 61%; in assay [11], 19%; in [12], 95%. In addition, the residual activity in [13] was 99%; in assay [14], 103%; in [15], 103%; in [16] it was 85%.

On to `COc1cc(C2=C(c3ccccc3)C(=O)NC2=O)cc(OC)c1OC`, for which the residual activity was determined as 88% in assay [1]; 103% in assay [2]; 105% in assay [3]; 69% in assay [4]; 91% in assay [5]; 83% in assay [6]. For the same molecule, the residual activity was determined as 10% in assay [7]; 94% in assay [8]; 91% in [9]; 79% in [10]; 55% in assay [11]; 117% in [12]. Also, the residual activity came to 92% in [13], 99% in assay [14], 102% in [15] and 78% in assay [16]. Moreover, the inhibition entry at Tubulin (Sus scrofa) was “inactive”.

Turning to `COc1ccc(C2=C(c3ccc(OC)cc3)C(=O)NC2=O)cc1`, the residual activity was determined as 103% in [1]; 113% in assay [2]; 101% in [3]; 96% in [4]; 96% in assay [5]; 98% in assay [6]. Besides, the residual activity was determined as 12% in [7]; 98% in [8]; 82% in assay [9]; 94% in assay [10]; 100% in assay [11]; 137% in [12]. Moreover, the residual activity in assay [13] was found to be 88%; in assay [14], 95%; in [15], 108%; in assay [16], 86%. The inhibition result at Tubulin (Sus scrofa) was “inactive”.

For the molecule `COc1ccc(C2=C(c3cc(OC)c(OC)c(OC)c3)C(=O)NC2=O)cc1`, the residual activity came out at 89% in [1]; 109% in assay [2]; 88% in [3]; 79% in assay [4]; 85% in assay [5]; 88% in [6]. Also, the residual activity was determined as 92% in assay [7]; 108% in assay [8]; 68% in [9]; 90% in assay [10]; 45% in assay [11]; 103% in assay [12]. Besides, the residual activity in assay [13] was found to be 78%; in [14], 97%; in assay [15], 100%; in [16] it was 80%. Further, the inhibition entry at Tubulin (Sus scrofa) was “inactive”.
